Measurements of several laboratories.
Each line is one published result; the experiments were not run side by side.
Target: Protein kinase C alpha type (PRKCA, Homo sapiens, UniProt P17252)

Compound | read-out | action | method | tested at | endpoint | result
CCN(CC)CCNC(=O)c1c(C)[nH]c(/C=C2\C(=O)Nc3ccc(F)cc32)c1C | enzyme activity | inhibitor |  | 0.1 µM | remaining activity | 101%
CC(C)(C)c1nc2c(s1)c1nc(N)ncc1c1ccc(NS(=O)(=O)c3c(F)cccc3F)c(F)c12 | enzyme activity | inhibitor | radiometric | 1 µM | remaining activity | 107%
Cc1[nH]c(/C=C2\C(=O)Nc3ccc(F)cc32)c(C)c1C(=O)N[C@H]1CCN(C(=O)N(C)C)C1 | enzyme activity | inhibitor |  | 1 µM | remaining activity | 106%
FC(F)(F)Oc1cccc(-c2cnc3ccc(-c4ccncc4)nn23)c1 | enzyme activity | inhibitor | radiometric | 5 µM | activity vs control | 91%
CN(C)CCCn1cc(C2=C(c3c[nH]c4ccccc34)C(=O)NC2=O)c2ccccc21 | cell-free assay |  |  | 0.5 µM | remaining signal | 6.27%
COc1cc2ncnc(Nc3ccc(Oc4ccccc4)c(C)c3C)c2cc1OC | enzyme activity | inhibitor |  | 1 µM | inhibition | 8%
COc1cc(Nc2cnc(C#N)c(O[C@H](C)CN(C)C)n2)ncc1-c1cnn(C)c1 | enzyme activity | inhibitor | radiometric | 1 µM | remaining activity | 115%
Cc1ccc(Nc2nccc(N(C)c3ccc4c(C)n(C)nc4c3)n2)cc1S(N)(=O)=O | enzyme activity | inhibitor |  | 10 µM | inhibition | 10%
C=CC(=O)Nc1cc(Nc2nccc(Nc3cc(Cl)c(F)cc3C(C)(C)O)n2)c(OC)cc1N1CC[C@@H](N(C)C)C1 | enzyme activity | inhibitor |  | 1 µM | inhibition | 13%
COc1cc(/C=C/C(=O)CC(=O)/C=C/c2ccc(O)c(OC)c2)ccc1O | enzyme activity | inhibitor |  | 1 µM | activity vs control | 106%
CC/C(=N\NC(=O)NCc1cccc(O)c1)c1ccc(O)c(C)c1O | enzyme activity | inhibitor |  | 0.1 µM | inhibition | 2.6%
Cn1c(=O)n(-c2ccc(C(C)(C)C#N)cc2)c2c3cc(-c4cnc5ccccc5c4)ccc3ncc21 | enzyme activity | inhibitor |  | 10 µM | remaining activity | 87%
O=C(Nc1cnn(-c2csc(C(=O)NC3COC3)c2)c1)Nc1c(F)cccc1Cl | enzyme activity | inhibitor |  | 5 µM | remaining activity | 90.7%
Cc1ccc(NC(=O)c2ccc(C)c(C(F)(F)F)c2)cc1C#Cc1nn(C2CCC(O)CC2)c2ncnc(N)c12 (stereo not shown) | cell-free assay |  |  | 10 µM | remaining signal | 110%
CCCS(=O)(=O)Nc1ccc(F)c(C(=O)c2c[nH]c3ncc(-c4ccc(Cl)cc4)cc23)c1F | enzyme activity | inhibitor |  | 1 µM | inhibition | < 10%
Oc1cccc(-c2nc(N3CCOCC3)c3oc4ncccc4c3n2)c1 | enzyme activity | inhibitor |  | 10 µM | remaining activity | 93%
CS(=O)(=O)Nc1cccc(-c2csc(NC(=O)CSc3nc4nccnc4c(=O)n3CCc3ccccc3)n2)c1 | enzyme activity | inhibitor |  | 10 µM | inhibition | 1%
Cc1ccc(C(=O)NCc2ccsc2)cc1C#Cc1cn(C(C)C)c2ncnc(N)c12 | enzyme activity | inhibitor |  | 1 µM | activity vs control | 92%
O=C1NC(=O)c2cc(Nc3ccc(F)cc3)c(Nc3ccc(F)cc3)cc21 | cell-free assay |  |  | 0.5 µM | remaining signal | 99.3%
Cc1sc(C(=O)NC2COC2)cc1-n1cc(NC(=O)Nc2c(F)cccc2Cl)cn1 | enzyme activity | inhibitor |  | 10 µM | remaining activity | 95.9%
N#CCCc1ccc2c(c1)-c1[nH]c3ccc([N+](=O)[O-])cc3c1CC(=O)N2 | cell-free assay |  |  | 0.5 µM | remaining signal | 80.9%
CC(C)(O)[C@H]1CC[C@H](Nc2ccc3ncc(-c4cccc(C(F)(F)F)c4)n3n2)CC1 | enzyme activity | inhibitor |  | 1 µM | remaining activity | 69.5%
